Experiment [1] addresses T1, UDP-3-O-acyl-N-acetylglucosamine deacetylase (Escherichia coli K-12, UniProt P0A725).
T1 sequence (P0A725 whole entry): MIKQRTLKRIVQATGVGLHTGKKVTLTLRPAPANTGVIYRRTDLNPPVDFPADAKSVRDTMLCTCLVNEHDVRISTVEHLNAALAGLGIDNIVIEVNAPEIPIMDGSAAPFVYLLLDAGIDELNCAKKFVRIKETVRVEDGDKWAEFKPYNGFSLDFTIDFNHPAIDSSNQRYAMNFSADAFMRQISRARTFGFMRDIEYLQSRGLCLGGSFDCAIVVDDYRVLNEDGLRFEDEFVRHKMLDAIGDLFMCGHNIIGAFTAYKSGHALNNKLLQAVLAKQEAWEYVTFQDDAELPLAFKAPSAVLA
Briefly: Inhibition of Escherichia coli LpxC using UDP-3-O-[(R)-3-hydroxymyristoyl]-N-acetylglucosamine as substrate incubated for 30 mins prior to enzyme addition by fluorescence assay.

Experiment [2] has as its system Escherichia coli. Briefly: Antimicrobial activity against Escherichia coli D22 at 10 mM after overnight incubation by agar disc diffusion method. Conditions: read-out: DIZ. It counts as functional. An outline of the steps: (§1)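 Strains grown overnight in LB broth at 37 °C, 200 rpm; 150 µL overnight suspension spread on LB agar. 15 µL of compound (10 mM stock in DMSO) applied to 6 mm filter paper discs; DMSO negative and CHIR-090 positive controls. Plates incubated overnight at 37 °C; zone of inhibition diameter measured, mean ± SD of three independent experiments.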

Experiment [3] has as its system Escherichia coli. Briefly: Antimicrobial activity against Escherichia coli BL21(DE3) at 10 mM after overnight incubation by agar disc diffusion method. Conditions: read-out: DIZ. It counts as functional. An outline of the steps: as §1
Background: In agar diffusion tests the substance spreads into inoculated agar from a disc or well.

Experiment [4] concerns the target T2, UDP-3-O-acyl-N-acetylglucosamine deacetylase (Escherichia coli K-12) (UniProt P0A725).
T2 sequence (whole entry): T1 sequence (P0A725 whole entry)
Briefly: Inhibition of Escherichia coli LpxC using UDP-3-O-[(R)-3-hydroxymyristoyl]-N-acetylglucosamine as substrate up to 200 uM incubated for 30 mins prior to enzyme addition by fluorescence assay. The gist of the method:
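Purified E. coli LpxC (stored in 50 mM Bis/Tris pH 6.0, 150 mM NaCl). 40 mM MES pH 6.0 with 25 µM substrate, 80 µM DTT, 0.02% Brij 35; inhibitors in DMSO, 0.2 nM–200 µM, 30 min at 37 °C shaking before adding 500 ng enzyme. Stopped with NaOH, neutralized with acetic acid; product derivatized with o-phthaldialdehyde-2-mercaptoethanol in borax, fluorescence ex 340/em 460 nm. IC50 converted to Ki by Cheng-Prusoff (KM 4 µM); mean ± SD, n=3.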

Active and inactive are the calls of the source. No cut-off for these calls is given here.

By IC50 is commonly meant the midpoint of a concentration-inhibition curve. Consider `O=C(COCc1ccc(C#Cc2ccccc2)cc1)NO`, for which the IC50 in experiment [1] was over 200 µM. The zone of inhibition at 10000 µM is 13.2 mm in experiment [2] and 10.6 mm in experiment [3].
The corresponding values for `O=C(CO[C@H](CO)c1ccccc1)NO` are over 200 µM, under 6 mm and under 6 mm.
For `C#Cc1ccc([C@@H](CO)OCC(=O)NO)cc1`, the inhibition entry in experiment [4] was “inactive”. The IC50 in experiment [1] was over 200 µM. The zone of inhibition at 10000 µM in experiment [2] and in experiment [3] was under 6 mm in each case.
By Ki is commonly meant a measure of affinity in units of concentration, obtained from inhibition or displacement. In experiment [1], `O=C(NO)[C@H](CO)O[C@H](CO)c1ccc(C#Cc2ccc(CN3CCOCC3)cc2)cc1` showed an IC50 of 2.6 µM and a Ki of 358 nM. In experiment [2], the zone of inhibition at 10000 µM was 20.8 mm. The zone of inhibition at 10000 µM in experiment [3] was 9 mm.
Consider `C[Si](C)(C)C#Cc1ccc([C@@H](CO)OCC(=O)NO)cc1`, for which the inhibition entry in experiment [4] was “inactive”. In experiment [1], this molecule returned an IC50 of over 200 µM. Besides, the zone of inhibition at 10000 µM in experiment [2] is 7.5 mm; in experiment [3], under 6 mm.
`O=C(CO[C@H](CO)c1ccc(C#Cc2ccccc2)cc1)NO`: in experiment [1], the IC50 came out at 0.48 µM and the affinity, expressed as Ki, was 66 nM. Besides, the zone of inhibition at 10000 µM in experiment [2] was determined as 20.5 mm. Moreover, the zone of inhibition at 10000 µM in experiment [3] was found to be 9.5 mm.
`O=C(NO)[C@H]1O[C@@H](c2ccc(C#Cc3ccc(CN4CCOCC4)cc3)cc2)[C@@H](O)[C@H]1O` had a 50% inhibitory concentration (IC50) in experiment [1] of over 200 µM. The zone of inhibition at 10000 µM was 13.1 mm in experiment [2] and under 6 mm in experiment [3].
In experiment [1], `O=C(COCc1ccc(C#Cc2ccc(CN3CCOCC3)cc2)cc1)NO` yielded an IC50 of 10.5 µM and a Ki of 1450 nM. Further, the zone of inhibition at 10000 µM in experiment [2] was determined as 20.3 mm. In experiment [3], the zone of inhibition at 10000 µM stood at 16.5 mm.
In the case of `O=C(CO[C@H](CO)c1ccc(C#Cc2ccc(CN3CCOCC3)cc2)cc1)NO`, in experiment [1], inhibition was half-maximal at 0.69 µM (IC50) and the Ki stood at 95 nM. Moreover, the zone of inhibition at 10000 µM in experiment [2] came out at 21.2 mm. For the same molecule, the zone of inhibition at 10000 µM in experiment [3] stood at 13.4 mm.
As for `O=C(CO[C@H](CO)c1ccc(Br)cc1)NO`, the inhibition result in experiment [4] is “inactive”. The same molecule displayed an IC50 in experiment [1] of over 200 µM. The zone of inhibition at 10000 µM in experiment [2] and in experiment [3] was under 6 mm throughout.
As to `C[Si](C)(C)C#Cc1ccc([C@H](CO)OCC(=O)NO)cc1`, in experiment [1], the IC50 was over 200 µM. In addition, the values for the zone of inhibition at 10000 µM in experiment [2] and in experiment [3] were 7.2 mm and 7.1 mm, respectively.
The corresponding values for `O=C(CO[C@@H](CO)c1ccccc1)NO` are over 200 µM, under 6 mm and under 6 mm.
In experiment [1], `O=C(CO[C@@H](CO)c1ccc(C#Cc2ccc(CN3CCOCC3)cc2)cc1)NO` yielded a 50% inhibitory concentration (IC50) of 198 µM and a Ki of 27300 nM. In experiment [2], the zone of inhibition at 10000 µM came out at 12.3 mm. Besides, in experiment [3], the zone of inhibition at 10000 µM was found to be 8.7 mm.
`O=C(CO[C@@H](CO)c1ccc(Br)cc1)NO` displayed an IC50 in experiment [1] of over 200 µM. The zone of inhibition at 10000 µM in experiment [2] and in experiment [3] was under 6 mm throughout.
As to `C[C@@H](O)[C@H](NC(=O)c1ccc(C#Cc2ccc(CN3CCOCC3)cc2)cc1)C(=O)NO`, the zone of inhibition at 10000 µM in experiment [2] was determined as 30.3 mm; in experiment [3] it was 24.6 mm.
As for `C#Cc1ccc([C@H](CO)OCC(=O)NO)cc1`, the IC50 in experiment [1] is over 200 µM. The zone of inhibition at 10000 µM in experiment [2] and in experiment [3] was under 6 mm each time.
Turning to `O=C(CO[C@@H](CO)c1ccc(C#Cc2ccccc2)cc1)NO`, in experiment [1], the IC50 amounted to 31.6 µM and the Ki is 4400 nM. The zone of inhibition at 10000 µM in experiment [2] was 13 mm. Moreover, in experiment [3], the zone of inhibition at 10000 µM was 9.1 mm.

The values above are taken from ChEMBL document CHEMBL3102822, “Synthesis, biological evaluation and molecular docking studies of benzyloxyacetohydroxamic acids as LpxC inhibitors” (Bioorg Med Chem, 2014).
